Here are results for 26 compounds from ChEMBL document CHEMBL1122272, “2-haloethylating agents for cancer chemotherapy. 2-haloethyl sulfonates” (1983).

“And” between values parts separate entries of the source, which are not always exact repeats. Equal values may be shown once.

The subject of assay [1] is P388. Put plainly: Weight change in mice against P388 leukemia. It is filed as functional, Mus musculus. In short, it runs like this: (§1)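 P388 leukemia mice given 10⁶ cells ip on day 0 and then treated on a single day-1 or q.d. 1-9 or 1-5 schedule. Solutions or suspensions given within about 5 or 15 min of preparation. Value is average weight change on day 5 of treated mice minus that of control mice, in g.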

Assay [2] has as its system P388. Put plainly: (§2) T/C ratio against P388 leukemia in mice at a dose(mg/kg, schedule (q.d.)). The assay is classed as functional, Mus musculus. The method in brief:
(§3)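 Mice inoculated ip with 10⁶ P388 leukemia cells on day 0. Dosed once on day 1, or q.d. days 1-9 or 1-5. Solutions or suspensions given within about 5 min of preparation, or within 15 min where marked. Value is median/mean survival time, treated vs control, as T/C %. Dose counted toxic if day-5 mortality >3 of 6, T/C <85%, or weight-change difference beyond -4 g.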

The subject of assay [3] is P388. As to the kind of experiment: T/C ratio against P388 leukemia in mice at a dose(mg/kg, schedule (q.d.). It is filed as functional, organism-based. As to conditions: Mus musculus. In short, it runs like this:
as §3

Assay [4] relates to P388. As to the kind of experiment: weight change difference (T-C) in mice against P388 leukemia at a dose(mg/kg, schedule). The assay is classed as functional, Mus musculus. In short, it runs like this:
as §1

Assay [5] relates to P388. As to the kind of experiment: T/C ratio against P388 leukemia in mice at a dose(mg/kg, schedule). It is filed as functional, Mus musculus. The method in brief:
as §3

In assay [6] the test system is P388. Put plainly: T/C ratio against P388 leukemia in mice dose(mg/kg, schedule (q.d.)). The assay is classed as functional, Mus musculus. In short, it runs like this:
as §3

The subject of assay [7] is P388. The assay is described as §2. The assay is classed as functional, Mus musculus. The method in brief: as §3
The source holds these as a separate data set.

For assay [8], the system named is P388. The description is as §2. The assay is classed as functional, Mus musculus. In short, it runs like this:
as §3
The source holds these as a separate data set.

Assay [9] relates to P388. The description is as §2. It is filed as functional, Mus musculus. In short, it runs like this: as §3
The source holds these as a separate data set.

A word on the T/C: it is the ratio of treated to control. Take `C=C(Br)S(=O)(=O)OCCCl`: the Weight change difference in the assay with P388 [1] was -2.8 g and -1.4 g. Moreover, the T/C in the assay with P388 [2] is 100% and 104%; with P388 [3] it was “Toxic”.

On to `O=S(=O)(/C=C/c1ccccc1)OCCCl`, for which, in the assay on P388 [1], the Weight change difference was -0.1 g. Besides, the T/C in the assay with P388 [2] is 107%.

For the compound `N#CCS(=O)(=O)OCCCl`, the Weight change difference with P388 [1] is -1.5 g and -2.1 g and -1.1 g. In addition, the T/C in the assay with P388 [2] was 151% and 144% and 126%.

Turning to `Cc1cc(C)c(S(=O)(=O)OCCCl)c(C)c1`, the T/C in the assay with P388 [2] was 95% and 106%; in the assay on P388 [3] it was “Toxic”.

`O=S(=O)(CCl)OCCF`: the Weight change difference in the assay with P388 [1] was -2.1 g and -0.8 g. The T/C is 117% and 102% with P388 [2]; “Toxic” in the assay with P388 [3].

As to `O=C(CCl)NCCCl`, the T/C was 100% and 97% in the assay on P388 [2]; “Toxic” in the assay on P388 [3].

On to `CCS(=O)(=O)OCCCl`, for which the T/C with P388 [2] is 116% and 104%.

`O=S(=O)(CCl)OCCCl`: the T/C in the assay with P388 [2] was 214% and 201% and 175% and 131% and 120%; in the assay on P388 [3] it was “Toxic”.

With `O=S(=O)(OCCCl)c1ccc(F)cc1`, the T/C with P388 [2] was 100% and 101%.

Consider `O=S(=O)(OCCCl)c1c(F)c(F)c(F)c(F)c1F`, for which the T/C is 110% and 100% with P388 [2]; “Toxic” in the assay with P388 [3].

In the case of `O=S(=O)(OCCF)c1cc(Cl)c(Cl)cc1Cl`, the T/C in the assay with P388 [2] was 113% and 98%; in the assay on P388 [3] it was “Toxic”.

Regarding `CS(=O)(=O)OCCBr`, the T/C was 116% and 114% in the assay with P388 [2]; “Toxic” in the assay on P388 [3].

With `CS(=O)(=O)OCCCl`, the Weight change difference with P388 [4] is -1.2 g and -2.2 g and -0.9 g; in the assay with P388 [1], -1.6 g and -0.8 g. In addition, the T/C is 110% in the assay with P388 [5]; 108% with P388 [6]; 102% in the assay on P388 [7]; 134% and 133% in the assay on P388 [2]; “Toxic” with P388 [3].

As for `O=S(=O)(CI)OCCCl`, the Weight change difference in the assay on P388 [1] is recorded as -0.1 g. Also, the figures for the T/C with P388 [8], in the assay on P388 [2] and in the assay on P388 [3] were 110%, 93% and “Toxic”, respectively.

Turning to `O=[N+]([O-])c1ccc(CS(=O)(=O)OCCCl)cc1`, the T/C result with P388 [3] was “Toxic”.

For the compound `O=S(=O)(OCCCl)c1cc(Cl)c(Cl)cc1Cl`, in the assay with P388 [2], the T/C was 90% and 114% and 105%.

In the case of `CS(=O)(=O)OCCF`, the T/C in the assay on P388 [2] was 89% and 103% and 111% and 100%; in the assay on P388 [3], “Toxic”.

`COc1ccc(S(=O)(=O)OCCCl)cc1` showed a Weight change difference in the assay with P388 [1] of 0 g. The T/C in the assay with P388 [2] worked out at 100%.

As for `O=S(=O)(CCl)NCCCl`, the T/C with P388 [2] was 106%.

In the case of `C=CS(=O)(=O)OCCCl`, the T/C was 125% and 111% in the assay on P388 [2]; “Toxic” with P388 [3].

Consider `O=S(=O)(OCCCl)c1c(Cl)c(Cl)c(Cl)c(Cl)c1Cl`, for which the Weight change difference in the assay with P388 [1] was -3.2 g and -4.3 g and -1.6 g. In addition, the T/C is 96% and 92% in the assay with P388 [2]; 92% with P388 [9]; “Toxic” in the assay with P388 [3].

As to `O=S(=O)(CBr)OCCCl`, the Weight change difference in the assay with P388 [4] is recorded as -0.2 g. Moreover, in the assay with P388 [2], the T/C was 165% and 200% and 159% and 128% and 120%.

For `O=[N+]([O-])c1ccc(/C=C/S(=O)(=O)OCCCl)cc1`, the T/C is 100% and 104% in the assay on P388 [2]; “Toxic” in the assay with P388 [3].

Turning to `CCOS(=O)(=O)CCl`, in the assay on P388 [2], the T/C is 107% and 100% and 60%.

For `Cc1c(C)c(C)c(S(=O)(=O)OCCCl)c(C)c1C`, the Weight change difference in the assay on P388 [1] is -0.2 g. Also, in the assay on P388 [2], the T/C worked out at 95%.

Take `CCS(=O)(=O)OCCF`: the Weight change difference with P388 [1] is -0.7 g and -0.6 g. Also, the T/C in the assay on P388 [2] was 106% and 111%; in the assay with P388 [3] it was “Toxic”.
